Assay results as given in PMC6976987 (Molecular Genetics and Metabolism Reports, 2020).

Assay: Paroxetine drug interaction study: eliglustat pharmacokinetics in healthy adults
Type: in vivo, human
Conditions: for AUC: AUC0-τ; for AUC / AUC(0-inf) / Cmax: mean (SD); for AUC(0-inf): AUC0-∞
Summary of the method: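 Open-label, fixed-sequence study in healthy CYP2D6 non-poor metabolizers. Oral test compound 84 mg, fasted: single dose Day 1, BID Days 2–8, then BID with a strong CYP2D6 inhibitor 30 mg QD Days 9–18. Plasma sampled to 36 h Day 1, 12 h Day 8, 72 h Day 18, plus pre-dose samples. LC-MS/MS, LLOQ 0.5 ng/mL. Non-compartmental PK, tmax as median (min, max); ratios from log-transformed mixed-effects model.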

[1] = CYP2D6 EMs only, eliglustat 84 mg BID with paroxetine 30 mg QD
[2] = CYP2D6 non-PMs, eliglustat 84 mg BID with paroxetine 30 mg QD

increase in eliglustat AUC0-τ compared to eliglustat alone [1]: 8.4 fold
increase in eliglustat Cmax compared to eliglustat alone [1]: 7.0 fold
increase in eliglustat AUC0-τ (exposure) compared to eliglustat alone [2]: 8.9 fold
increase in eliglustat Cmax compared to eliglustat alone [2]: 7.3 fold
Ratio (%) of geometric least squares mean, AUC0-t (all subjects, multiple dose, test 30 mg paroxetine oral QD + 84 mg eliglustat oral BID (N = 33) vs reference 84 mg eliglustat oral BID alone (N = 34), 0 to 12 h): 8.93%
Ratio (%) of geometric least squares mean, Cmax (all subjects, multiple dose, test 30 mg paroxetine oral QD + 84 mg eliglustat oral BID (N = 33) vs reference 84 mg eliglustat oral BID alone (N = 36)): 7.31%
Tmax (eliglustat 84 mg BID, Days 2 to 8, all (N = 36), median (minimum, maximum)): 2.0 (0.5–3.0) h
Tmax (human, plasma, oral, 84 mg): 2 h
half-life (human, plasma, oral, 84 mg): 4.2 h
AUC (human, plasma, oral, 84 mg, eliglustat 84 mg BID, Days 2 to 8, CYP2D6 EMs only (N = 33), 0 to 12 h): 120 ng·h/mL
AUC (human, plasma, oral, 84 mg, eliglustat 84 mg BID, Days 2 to 8, all (N = 34), 0 to 12 h): 120 ng·h/mL
AUC(0-inf) (human, plasma, oral, 84 mg, eliglustat 84 mg single dose, Day 1, CYP2D6 EMs only (N = 28)): 77.4 ng·h/mL
AUC(0-inf) (human, plasma, oral, 84 mg, eliglustat 84 mg single dose, Day 1, all (N = 30)): 78.1 ng·h/mL
Cmax (human, plasma, oral, 84 mg, eliglustat 84 mg BID, Days 2 to 8, CYP2D6 EMs only (N = 33)): 19.4 ng/mL
Cmax (human, plasma, oral, 84 mg, eliglustat 84 mg BID, Days 2 to 8, all (N = 36)): 19.3 ng/mL
Cmax (human, plasma, oral, 84 mg, eliglustat 84 mg single dose, Day 1, CYP2D6 EMs only (N = 33)): 10.9 ng/mL
Cmax (human, plasma, oral, 84 mg, eliglustat 84 mg single dose, Day 1, all (N = 36)): 10.7 ng/mL
AUC (human, plasma, oral, eliglustat 84 mg BID + paroxetine 30 mg QD, Days 9 to 18, CYP2D6 EMs only (N = 30), 0 to 12 h): 847 ng·h/mL
Cmax (human, plasma, oral, eliglustat 84 mg BID + paroxetine 30 mg QD, Days 9 to 18, CYP2D6 EMs only (N = 30)): 110 ng/mL
Cmax (human, plasma, oral, eliglustat 84 mg BID + paroxetine 30 mg QD, Days 9 to 18, all (N = 33)): 110 ng/mL
Structure (SMILES): CCCCCCCC(=O)N[C@H](CN1CCCC1)[C@H](O)c1ccc2c(c1)OCCO2 [eliglustat]
